PMC3592994 (Hepatology (Baltimore, Md.), 2013)
pEC50: −log10 of the molar value. Structures can show the parent of a compound that is named as a salt.

Legend:
FXRα2 = biological target: T1, FXRα2 (Homo sapiens, UniProt Q96RI1); format: cell-based; details: for FXR transactivation relative to vehicle-treated control: 50 μM compound; for FXR transactivation relative to vehicle-treated control / pEC50: 24 hours; for pEC50: read-out: EC50 of FXR transactivation, agonist mode, 0-100 μM
T1 sequence (Q96RI1 1-472 isoform Q96RI1-2): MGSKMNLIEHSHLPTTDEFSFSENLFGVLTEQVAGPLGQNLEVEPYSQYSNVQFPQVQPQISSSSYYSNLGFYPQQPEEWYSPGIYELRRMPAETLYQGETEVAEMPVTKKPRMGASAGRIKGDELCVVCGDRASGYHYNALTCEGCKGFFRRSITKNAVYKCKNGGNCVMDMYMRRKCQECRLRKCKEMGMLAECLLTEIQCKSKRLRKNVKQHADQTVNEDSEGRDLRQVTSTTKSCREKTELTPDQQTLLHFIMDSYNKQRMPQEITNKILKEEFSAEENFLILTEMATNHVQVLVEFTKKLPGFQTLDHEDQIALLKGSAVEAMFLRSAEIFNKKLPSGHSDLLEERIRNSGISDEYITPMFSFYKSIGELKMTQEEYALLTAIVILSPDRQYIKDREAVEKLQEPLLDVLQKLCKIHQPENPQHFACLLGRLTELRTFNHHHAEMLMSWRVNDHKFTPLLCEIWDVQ
T1 sequence (P19793 1-462 partner): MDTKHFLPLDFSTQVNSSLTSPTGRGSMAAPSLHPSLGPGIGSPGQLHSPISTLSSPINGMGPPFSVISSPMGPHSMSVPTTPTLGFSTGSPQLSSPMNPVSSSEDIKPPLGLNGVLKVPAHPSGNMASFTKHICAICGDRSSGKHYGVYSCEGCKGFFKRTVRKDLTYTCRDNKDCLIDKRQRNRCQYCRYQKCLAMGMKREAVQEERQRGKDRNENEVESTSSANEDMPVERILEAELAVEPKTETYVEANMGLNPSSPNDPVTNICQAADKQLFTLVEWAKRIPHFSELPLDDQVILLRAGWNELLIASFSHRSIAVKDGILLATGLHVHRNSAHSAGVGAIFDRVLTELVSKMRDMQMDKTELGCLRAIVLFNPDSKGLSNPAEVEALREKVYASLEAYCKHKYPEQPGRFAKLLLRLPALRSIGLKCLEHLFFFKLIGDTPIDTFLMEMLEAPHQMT

FXR-LBD = biological target: T2, FXR-LBD (Homo sapiens, UniProt Q96RI1); experiment: HTRF cofactor; format: biochemical; details: for CDCA-mediated recruitment of SRC-1 peptide to FXR-LBD: 9 or 100 μM CDCA, 0-600 μM compound, dose-dependent; for recruitment of SRC-1 peptide to FXR-LBD by compound alone: agonist mode, no CDCA
T2 sequence (Q96RI1 244-472 isoform Q96RI1-2): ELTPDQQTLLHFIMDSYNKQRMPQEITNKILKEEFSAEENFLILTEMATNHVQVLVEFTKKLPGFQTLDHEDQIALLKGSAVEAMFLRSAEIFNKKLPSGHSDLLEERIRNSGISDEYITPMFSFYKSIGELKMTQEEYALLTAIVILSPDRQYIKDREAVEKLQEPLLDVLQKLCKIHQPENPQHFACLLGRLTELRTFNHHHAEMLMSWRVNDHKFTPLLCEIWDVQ

[1] = test system: Bsep, Mdr2, Ost-β, Sult2a1, Shp, Ntcp; experiment: Hepatic gene expression in gavaged mice; format: in vivo, mouse
Procedure, shortened: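 Female C57BL6 mice aged 7–8 weeks were gavaged twice daily for 2 days with 200 μL 20% cyclodextrin, 50 mg/kg cholic acid, or cholic acid plus 500 mg/kg test compound. Livers were harvested at 4 pm on day 2 after an 8-h fast, and hepatic gene expression was measured. Data are mean ± SEM, n = 6, by one-way ANOVA.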

BSEP, SHP = experiment: BSEP and SHP gene expression in primary human hepatocytes; format: cell-based; details: 50 μM, 24 hours
BSEP, SHP, CYP7A1 = format: cell-based, human; details: 50 μM, 24 hours; for induction of BSEP gene expression: scrambled siRNA group; for repression of CYP7A1 expression: siScramble group; for induction of SHP gene expression: siScrambled group, versus vehicle
NTCP = details: NTCP-transfected Xenopus laevis oocytes ref 19; cited from earlier work
BSEP [2] = experiment: BSEP gene expression in Huh7 cells; format: cell-based, human
Procedure, shortened: (§1)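 Relative mRNA was quantified by qPCR. Data are mean ± SEM, n = 3, by one-way ANOVA against the agonist-alone or vehicle group.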

BSEP [3] = details: X. laevis oocytes expressing BSEP ref 20; cited from earlier work
[4] = Serum PM5S in gavaged mice by UPLC/MSMS; format: in vivo, mouse
Procedure, shortened: (§2)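 Female C57BL6 mice aged 7–8 weeks were orally gavaged twice daily for 2 days (day 1 at 5:30 and 10:30 pm; day 2 at 8:30 am and 1:30 pm). Groups received 200 μL 20% cyclodextrin, 50 mg/kg cholic acid, or cholic acid plus 500 mg/kg test compound. After an 8-h fast, serum was collected at 4 pm on day 2 and analysed by UPLC/MSMS. Data are mean ± SEM, n ≥ 6, by one-way ANOVA.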

[5] = test system: primary human hepatocytes; details: primary human hepatocytes ref 19; cited from earlier work
FGF19 [6] = experiment: FGF19 gene expression in Huh7 cells; format: cell-based, human; details: 25-100 μM PM5S, 0.5 μM GW4064, 24 hours
Procedure, shortened: as §1

[7] = Serum bile acid concentrations in gavaged mice; format: in vivo, mouse; details: CA+PM5S co-gavaged mice versus vehicle or CA groups
Procedure, shortened: as §2

SHP and MDR3 = SHP and MDR3 gene expression in Huh7 cells; format: cell-based, human; details: 0-100 μM PM5S, 0.5 μM GW4064, 24 hours
Procedure, shortened: as §1

BSEP [8] = experiment: BSEP protein western blot in Huh7 cells; format: cell-based, human; details: 0.5 μM GW4064, 24 hours
[9] = test system: FXR-mediated bile acid efflux in Huh7 cells; experiment: Huh7 3H-taurocholic acid efflux; format: cell-based, human
Procedure, shortened: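 Huh7 cells were pretreated overnight with vehicle or 0.5 μM GW4064 with or without 25–50 μM test compound. Cells were washed for 1.5 h, then ³H-taurocholic acid efflux over 5 min was measured. Data are mean ± SEM, n = 3, by one-way ANOVA.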

FGF19 [10] = experiment: Secreted FGF19 in Huh7 cell culture media; format: cell-based, human; details: for levels of secreted FGF19: 0.5 μM GW4064
Procedure, shortened: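 Huh7 cells were incubated for 24 h with 0.5 μM GW4064 plus 0–100 μM test compound. FGF19 secreted into the culture medium was then assayed. Data are mean ± SEM, n = 3, by one-way ANOVA.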

CC(=O)C1CCC2C3CC[C@@H]4C[C@@H](OS(=O)(=O)O)CC[C@]4(C)C3CC[C@]12C (stereo partly drawn) [EPS, epipregnanolone sulfate]
activity of FXR in presence of CDCA (FXRα2): inhibited
FXR transactivation relative to vehicle-treated control (FXRα2): 125%
pEC50 (FXRα2): 4.82
CDCA-mediated recruitment of SRC-1 peptide to FXR-LBD (FXR-LBD): inhibited
recruitment of SRC-1 peptide to FXR-LBD by compound alone (FXR-LBD): unable to induce

C[C@H](CCC(=O)O)[C@H]1CC[C@H]2[C@@H]3[C@H](O)C[C@@H]4C[C@H](O)CC[C@]4(C)[C@H]3C[C@H](O)[C@]12C [CA, cholic acid, reference compound]
Hepatic gene expression levels of Bsep, Mdr2, Ost-β, and Sult2a1 ([1]; CA group, 50 mg/kg versus vehicle): significantly induced

C[C@H](O)[C@H]1CC[C@H]2[C@@H]3CC[C@H]4C[C@@H](OS(=O)(=O)[O-])CC[C@]4(C)[C@H]3CC[C@]12C.[Na+] [EPAS, epiallo-pregnanediol 3-sodium sulfate]
activity of FXR in presence of CDCA (FXRα2): inhibited
FXR transactivation relative to vehicle-treated control (FXRα2): 183%
pEC50 (FXRα2): 4.65
CDCA-mediated recruitment of SRC-1 peptide to FXR-LBD (FXR-LBD): inhibited
recruitment of SRC-1 peptide to FXR-LBD by compound alone (FXR-LBD): unable to induce

C[C@H](CCC(=O)O)[C@H]1CC[C@H]2[C@@H]3[C@H](O)C[C@@H]4C[C@H](O)CC[C@]4(C)[C@H]3CC[C@]12C [CDCA, chenodeoxycholic acid, reference compound]
BSEP expression induction (BSEP, SHP): 7.5 fold
induction of BSEP gene expression (BSEP, SHP, CYP7A1): 390%
repression of CYP7A1 expression (BSEP, SHP, CYP7A1): > 90%
induction of SHP gene expression (BSEP, SHP, CYP7A1): 481%

CC(=O)[C@H]1CC[C@H]2[C@@H]3CC[C@H]4C[C@@H](OS(=O)(=O)O)CC[C@]4(C)[C@H]3CC[C@]12C [PM5S, epiallopregnanolone sulfate]
taurocholate uptake by NTCP (NTCP): competitively inhibit
CDCA-mediated BSEP expression (BSEP [2]; all PM5S concentrations tested, 50 μM CDCA, 24 hours): significantly reduced
GW4064-mediated BSEP gene expression (BSEP [2]; increasing PM5S doses (0-100 μM), 0.5 μM GW4064, 24 hours): completely abolished
efflux of bile acids (BSEP [3]): reduce the efflux
BSEP expression (BSEP, SHP): modestly increased
SHP expression induction (BSEP, SHP): to a lesser extent than CDCA
Serum PM5S mean concentration ± SEM ([4]; mice gavaged 50 mg/kg cholic acid + 500 mg/kg PM5S twice daily for 2 days): 3208.6 ± 1847.1 µM
Serum PM5S mean concentration ± SEM ([4]; mice gavaged 50 mg/kg cholic acid twice daily for 2 days): 10.7 ± 9.6 µM
Na+-dependent and Na+-independent influx of taurocholate [5]: reduce
PM5S concentrations abrogating CDCA-mediated FXR transactivity (FXRα2): ≥ 5 µM
FXR transactivation relative to vehicle-treated control (FXRα2): 182%
pEC50 (FXRα2): < 4.08
GW4064-mediated FGF19 gene expression (FGF19 [6]): significantly reduced
serum CA levels [7]: significantly raised
GW4064-mediated SHP and MDR3 gene expression (SHP and MDR3): significantly abrogated
CDCA-mediated recruitment of SRC-1 peptide to FXR-LBD (FXR-LBD): able to inhibit
recruitment of SRC-1 peptide to FXR-LBD by compound alone (FXR-LBD): unable to potentiate
GW4064-mediated BSEP protein expression (BSEP [8]; 10 μM PM5S): inhibited
BSEP protein expression (BSEP [8]; 25-100 μM PM5S): completely abolished
GW4064-induced increase in 3HTC efflux ([9]; cotreated with 25 or 50 μM PM5S, 0.5 μM GW4064): abolished
induction of Bsep and Mdr2 expression ([1]; CA+PM5S group compared to CA group): significantly abrogated
Shp and Ntcp expression levels ([1]; CA+PM5S, CA and vehicle groups): no differences
levels of secreted FGF19 (FGF19 [10]; 50 μM and 100 μM PM5S): reaching significance
levels of secreted FGF19 (FGF19 [10]; cotreatment with 10 μM and 25 μM PM5S): trend towards a reduction
induction of BSEP gene expression (BSEP, SHP, CYP7A1): 160%
repression of CYP7A1 expression (BSEP, SHP, CYP7A1): > 90%
induction of SHP gene expression (BSEP, SHP, CYP7A1): 200%

CC(C)c1onc(-c2c(Cl)cccc2Cl)c1COc1ccc(/C=C/c2cccc(C(=O)O)c2)c(Cl)c1 [GW4064, reference compound]
increase in BSEP protein levels (BSEP [8]; relative to vehicle): 1.5 fold
3HTC efflux ([9]; 0.5 μM GW4064 overnight, relative to vehicle): significantly increased
increase in secreted FGF19 (FGF19 [10]; 0.5 μM GW4064, 24 hours): 2.8 fold
